Assay results as given in ChEMBL document CHEMBL5724801, “EUbOPEN Chemogenomics Library - Multiplex” (2024).
Where “and” joins values, the source holds several entries; their conditions need not be identical. Equal values may be shown once.

Test system: HEK-293T
Assay: Multiplex assay against HEK293T
Assay type: toxicity, cell-based
Conditions: human
In short: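 Phenotypes for tubulin, mitochondrial mass and membrane permeability are expressed as per cents of healthy-nucleus cells. Cells were stained live at seeding with Hoechst33342, BioTracker Green Microtubule Cytoskeleton Dye, MitoTracker Red and Annexin V Alexa Fluor 680, then imaged after compound addition on a CQ1 microscope at 37°C and 5% CO2. Machine-learning gating in CellPathfinder separated Hoechst high-intensity objects from normal cells, divided normal cells by nuclear state (healthy, pyknosed, fragmented) and divided pyknosed cells into mitotic or apoptotic.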

[1] = 12 h, 1 µM, compound concentration 1 uM
[2] = 12 h, 10 µM, compound concentration 10 uM
[3] = 24 h, 1 µM, compound concentration 1 uM
[4] = 24 h, 10 µM, compound concentration 10 uM
[5] = 48 h, 1 µM, compound concentration 1 uM
[6] = 48 h, 10 µM, compound concentration 10 uM

Structure (SMILES): Cc1c(CC(=O)O)c2cccnc2n1Cc1ccc(S(C)(=O)=O)cc1C(F)(F)F [FEVIPIPRANT]
- Population Apoptotic (%) [1]: 27% and 41%
- Population Fragmented Nuclei (%) [1]: 6% and 7%
- Population Healthy Nuclei (%) [1]: 83% and 79%
- Population Hoechst High Intensity Objects (%) [1]: 5% and 7%
- Population Membrane Permeable-Phenotype (%) [1]: 0%
- Population Mitochondria Different-Phenotype (%) [1]: 32% and 52%
- Population Mitotic Cells (%) [1]: 72% and 58%
- Population Normal (%) [1]: 94% and 92%
- Population Pyknosed Nuclei (%) [1]: 9% and 12%
- Population Tubulin-Different-Phenotype (%) [1]: 22% and 16%
- Total Cell Count [1]: 471 and 370
- Population Apoptotic (%) [2]: 33% and 52%
- Population Fragmented Nuclei (%) [2]: 5% and 11%
- Population Healthy Nuclei (%) [2]: 80% and 75%
- Population Hoechst High Intensity Objects (%) [2]: 6% and 10%
- Population Membrane Permeable-Phenotype (%) [2]: 0%
- Population Mitochondria Different-Phenotype (%) [2]: 46% and 66%
- Population Mitotic Cells (%) [2]: 66% and 47%
- Population Normal (%) [2]: 93% and 89%
- Population Pyknosed Nuclei (%) [2]: 13% and 12%
- Population Tubulin-Different-Phenotype (%) [2]: 29% and 32%
- Total Cell Count [2]: 417 and 303
- Population Apoptotic (%) [3]: 22% and 43%
- Population Fragmented Nuclei (%) [3]: 8% and 7%
- Population Healthy Nuclei (%) [3]: 81% and 82%
- Population Hoechst High Intensity Objects (%) [3]: 3% and 4%
- Population Membrane Permeable-Phenotype (%) [3]: 1% and 0%
- Population Mitochondria Different-Phenotype (%) [3]: 18% and 37%
- Population Mitotic Cells (%) [3]: 77% and 56%
- Population Normal (%) [3]: 96% and 95%
- Population Pyknosed Nuclei (%) [3]: 10%
- Population Tubulin-Different-Phenotype (%) [3]: 18% and 14%
- Total Cell Count [3]: 637 and 457
- Population Apoptotic (%) [4]: 33% and 50%
- Population Fragmented Nuclei (%) [4]: 8% and 9%
- Population Healthy Nuclei (%) [4]: 80% and 81%
- Population Hoechst High Intensity Objects (%) [4]: 5% and 11%
- Population Membrane Permeable-Phenotype (%) [4]: 0%
- Population Mitochondria Different-Phenotype (%) [4]: 31% and 44%
- Population Mitotic Cells (%) [4]: 66% and 50%
- Population Normal (%) [4]: 94% and 88%
- Population Pyknosed Nuclei (%) [4]: 10% and 8%
- Population Tubulin-Different-Phenotype (%) [4]: 20%
- Total Cell Count [4]: 499 and 334
- Population Apoptotic (%) [5]: 16% and 20%
- Population Fragmented Nuclei (%) [5]: 13% and 11%
- Population Healthy Nuclei (%) [5]: 79% and 82%
- Population Hoechst High Intensity Objects (%) [5]: 1% and 2%
- Population Membrane Permeable-Phenotype (%) [5]: 2% and 0%
- Population Mitochondria Different-Phenotype (%) [5]: 12% and 16%
- Population Mitotic Cells (%) [5]: 83% and 79%
- Population Normal (%) [5]: 98% and 97%
- Population Pyknosed Nuclei (%) [5]: 7% and 6%
- Population Tubulin-Different-Phenotype (%) [5]: 12% and 10%
- Total Cell Count [5]: 1065 and 713
- Population Apoptotic (%) [6]: 29% and 45%
- Population Fragmented Nuclei (%) [6]: 14%
- Population Healthy Nuclei (%) [6]: 78% and 77%
- Population Hoechst High Intensity Objects (%) [6]: 4% and 7%
- Population Membrane Permeable-Phenotype (%) [6]: 0% and 1%
- Population Mitochondria Different-Phenotype (%) [6]: 24% and 22%
- Population Mitotic Cells (%) [6]: 70% and 55%
- Population Normal (%) [6]: 95% and 92%
- Population Pyknosed Nuclei (%) [6]: 7% and 8%
- Population Tubulin-Different-Phenotype (%) [6]: 14% and 17%
- Total Cell Count [6]: 794 and 491

Structure (SMILES): COCCNc1cc(NC(=O)N2CCCc3cc(CN4CCN(C)CC4=O)c(C=O)nc32)ncc1C#N [FGF401]
- Population Apoptotic (%) [1]: 5.7% and 11.57%
- Population Fragmented Nuclei (%) [1]: 1.49% and 2.8%
- Population Hoechst High Intensity Objects (%) [1]: 0%
- Population Membrane Permeable-Phenotype (%) [1]: 1.74% and 5.56%
- Population Mitotic Cells (%) [1]: 94.3% and 88.43%
- Population Normal (%) [1]: 100%
- Population Pyknosed Nuclei (%) [1]: 47.16% and 84.62%
- Population Tubulin-Different-Phenotype (%) [1]: 6.4% and 11.11%
- Total Cell Count [1]: 335 and 143
- Population Fragmented Nuclei (%) [2]: 2.52% and 7.02%
- Population Hoechst High Intensity Objects (%) [2]: 0%
- Population Membrane Permeable-Phenotype (%) [2]: 0.56% and 0%
- Population Mitochondria Different-Phenotype (%) [2]: 28.09% and 26.67%
- Population Mitotic Cells (%) [2]: 94.7% and 80.22%
- Population Normal (%) [2]: 100%
- Population Pyknosed Nuclei (%) [2]: 41.51% and 79.82%
- Total Cell Count [2]: 318 and 114
- Population Apoptotic (%) [3]: 13.08% and 17.17%
- Population Fragmented Nuclei (%) [3]: 0.93% and 3.47%
- Population Healthy Nuclei (%) [3]: 74.95% and 27.78%
- Population Hoechst High Intensity Objects (%) [3]: 0%
- Population Membrane Permeable-Phenotype (%) [3]: 1.49% and 2.5%
- Population Mitochondria Different-Phenotype (%) [3]: 17.33% and 12.5%
- Population Mitotic Cells (%) [3]: 86.92% and 82.83%
- Population Normal (%) [3]: 100%
- Population Pyknosed Nuclei (%) [3]: 24.12% and 68.75%
- Population Tubulin-Different-Phenotype (%) [3]: 19.8% and 10%
- Population Apoptotic (%) [4]: 12.61% and 19.59%
- Population Fragmented Nuclei (%) [4]: 1.6% and 5.3%
- Population Hoechst High Intensity Objects (%) [4]: 0%
- Population Membrane Permeable-Phenotype (%) [4]: 1.05% and 3.57%
- Population Mitochondria Different-Phenotype (%) [4]: 16.84% and 25%
- Population Mitotic Cells (%) [4]: 87.39% and 80.41%
- Population Normal (%) [4]: 100%
- Population Tubulin-Different-Phenotype (%) [4]: 19.21% and 17.86%
- Population Apoptotic (%) [5]: 7.89% and 20.99%
- Population Fragmented Nuclei (%) [5]: 2.1% and 1.11%
- Population Healthy Nuclei (%) [5]: 85.6% and 53.89%
- Population Hoechst High Intensity Objects (%) [5]: 0%
- Population Membrane Permeable-Phenotype (%) [5]: 6.24% and 0%
- Population Mitochondria Different-Phenotype (%) [5]: 18.81% and 29.9%
- Population Mitotic Cells (%) [5]: 92.11% and 79.01%
- Population Normal (%) [5]: 100%
- Population Fragmented Nuclei (%) [6]: 3.22% and 0%
- Population Healthy Nuclei (%) [6]: 84.41% and 59.29%
- Population Hoechst High Intensity Objects (%) [6]: 0% and 0.71%
- Population Membrane Permeable-Phenotype (%) [6]: 4.23% and 1.2%
- Population Mitochondria Different-Phenotype (%) [6]: 18.89% and 40.96%
- Population Mitotic Cells (%) [6]: 94.37% and 80.7%
- Population Normal (%) [6]: 100% and 99.29%
